Reference: article PMC8520753 (CPT: Pharmacometrics & Systems Pharmacology, 2021)
“Also recorded” adds a separate entry of the source. Like-named read-outs stand apart in the source and are kept apart here.

How the values were obtained:
[1] = subject with a bodyweight of 70 kg; cited from earlier work
[2] = Refined pediatric population pharmacokinetic; type: in vivo, children (pediatric patients); conditions: for Relative oral bioavailability: set to 100% for 0.12 mg/kg
Outline: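 Children from birth to <18 y (VTE and post-Fontan) received oral bodyweight-adjusted rivaroxaban at 0.4 mg–20 mg, as single or multiple o.d./b.i.d./t.i.d. doses of tablet, oral suspension or granules. Plasma concentrations were fitted by PopPK with an 82.48 kg adult reference weight. Age, dose/kg on F1, formulation on ka, renal function and Fontan were screened graphically, then against random-effect estimates.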

[3] = cited from earlier work
[4] = integrated PopPK model in adults; cited from earlier work
[5] = cited from earlier work; remark: listed apart in the source
[6] = target: CYP3A7 (Homo sapiens, UniProt P24462); assay: In vitro analyses of CYP3A7 contribution; type: in vitro ADME; conditions: historic and recently repeated in vitro analyses, unpublished, data on file
Sequence of CYP3A7 (P24462 whole entry): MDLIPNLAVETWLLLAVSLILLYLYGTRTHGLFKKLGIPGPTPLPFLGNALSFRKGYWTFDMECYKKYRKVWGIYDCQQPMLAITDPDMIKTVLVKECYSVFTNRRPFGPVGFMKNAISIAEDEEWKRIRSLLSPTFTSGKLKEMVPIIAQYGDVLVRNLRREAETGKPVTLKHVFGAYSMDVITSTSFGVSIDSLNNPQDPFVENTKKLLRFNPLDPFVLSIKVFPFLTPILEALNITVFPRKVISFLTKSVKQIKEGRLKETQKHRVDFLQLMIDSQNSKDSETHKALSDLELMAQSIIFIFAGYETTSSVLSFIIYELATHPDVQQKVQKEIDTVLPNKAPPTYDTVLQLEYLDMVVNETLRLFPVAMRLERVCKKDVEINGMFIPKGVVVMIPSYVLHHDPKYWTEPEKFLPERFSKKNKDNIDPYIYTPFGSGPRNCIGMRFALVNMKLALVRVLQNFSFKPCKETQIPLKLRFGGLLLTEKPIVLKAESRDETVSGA

[7] = PopPK fixed effect, children, reference BW 82.48 kg

Question: What does the source list for `O=C(NC[C@H]1CN(c2ccc(N3CCOCC3=O)cc2)C(=O)O1)c1ccc(Cl)s1` [rivaroxaban]?
Answer: Total plasma clearance [1]: 7.26 L/h; ka, tablet, granules for oral suspension and diluted ready-to-use oral suspension [2]: 0.799 h⁻¹; ka, undiluted ready-to-use oral suspension [2]: 0.226 h⁻¹; ka for tablets, granules and diluted suspension ([2]; PopPK fixed effect, children): 0.799 h⁻¹; ka for undiluted suspension ([2]; PopPK fixed effect, children): 0.226 h⁻¹; CL for subject with BW of 82.48 kg [2, 7]: 8.02 L/h; Q for subjects with BW of 82.48 kg [2, 7]: 2.50 L/h; Vc for subject with BW of 82.48 kg [2, 7]: 53.2 L; Vp for subject with BW of 82.48 kg [2, 7]: 59.1 L; Exponent to scale Vc and Vp on BW ([2]; allometric exponent, assumed identical for Vc and Vp): 0.821; Exponent to scale Q on BW ([2]; allometric exponent, children): 0.761; Relative oral bioavailability ([2]; at 0.30 mg/kg): 79.1%; Relative oral bioavailability ([2]; at 0.50 mg/kg): 68.1%; Effect of bodyweight on CL, Q, Vc and Vp ([2]; covariate analysis): significant effect; Effect of age on CL or F1 ([2]; covariate analysis, age 0 to 18 years): No effect; Influence of renal function on PK ([2]; covariate analysis, four approaches, eGFR 43.8 to 456 ml/min/1.73 m^2): None of the four methods to test for an influence of renal function led to a significant improvement; also recorded: None of the four tested methods could improve the model fit; Effect of comedication (weak or moderate CYP3A4 inhibitors, CYP3A4 inducers) on CL or F1 ([2]; exploratory evaluation): no significant effect; clearance ([2]; human, plasma, oral): 134 mL/min; ωCL2 (exponential), interindividual variability ([2]; random effect on CL): 0.0705; ωF12 (exponential), interindividual variability ([2]; random effect on F1): 0.0612; Population variation of CL (interindividual variability) ([2]; sqrt{exp(ω^2)-1}*100): 27.0%; Population variation of F1 (interindividual variability) ([2]; sqrt{exp(ω^2)-1}*100): 25.1%; Dose-dependency of relative oral bioavailability ([2]; ~0.1 to 0.5 mg/kg single doses): decrease with increasing dose per bodyweight; Biopharmaceutics Classification System class [3]: class 2; Total plasma clearance [4]: 6.58 L/h; Share of elimination by CYP3A, glomerular filtration and tubular secretion ([5]; adult mass balance data): ~ 54%; Excreted unchanged via feces ([5]; adult mass balance): 7%; Share of elimination by CYP2J2 ([5]; adult mass balance): 14%; Share of elimination by CYP-independent hydrolysis ([5]; adult mass balance): 14%; Unaccounted in the mass balance study ([5]; adult mass balance): 11%; Contribution of CYP3A7 to the high clearance below 2 years [6]: could also be excluded
